Most compounds without a hit are left out; they make up all but 7.1% or so of the library.
H69AR inhibit – growth inhibitors of human H69AR lung tumor cells; H69AR lung tumor viability, ATP luminescence, 72 h; stronger effect = lower value; viability, % at 10 µM; 85,000 tested, 6% active; AID 598;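 active = viability at or below 40%; inactive = viability above 40%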;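 also: multidrug resistant small cell line overexpressing MRP-1 efflux transporter; 100% = mean luminescence of untreated control wells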
HCT116 PTEN-null – PTEN-deleted cell growth suppression; HCT116 PTEN-null viability, CellTiter-Glo, 60 h; stronger effect = lower value; viability, % at 10 µM; 140,000 tested, 1.2% active; AID 827;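 active = viability at or below a set limit, 4 SD under the median of all tested compounds, cut at about 3.7% in these data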;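 also: PTEN knockout HCT116 line with beta catenin targeted HCT116 as companion control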
HUVEC prolif 384 – human endothelial cell proliferation inhibition; 86,000 tested, 1.1% active; HUVEC proliferation, CellTiter-Glo luminescence, 72 h; stronger effect = lower value; viability, % at 10 µM (by protocol);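 active = viability at or below 30%; inactive = viability above 30%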;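 also: 100% = median luminescence of DMSO-only cell control wells on each plate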
Lung fibro prol – blocks proliferation of human lung fibroblasts; 85,000 tested, 1.1% active; viability, % at 10 µM; AID 719; LL 47 human lung fibroblast viability, ATP luminescence; stronger effect = lower value;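 active = viability at or below 50% in the single dose screen; inactive = viability above 50%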;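 also: compound exposure lasted 72 h before the ATP readout; 100% = median luminescence of untreated cell-only wells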
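Material: Human LL 47 lung fibroblast cells | Input: 1,150 cells/well | Buffer or medium: IMEM plus 15% FBS | Compound dosing: 0.1% DMSO in all compound wells | Times: Overnight cell rest, 72 h compound treatment at 37 °C | Signal: CellTiter-Glo luminescence measuring cellular ATP | Measure: % viability versus median cells-only luminescence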
Cav3 T inh – blocks human Cav3.2 T-type calcium channel; O95180; Cav3.2-expressing cells, Fluo-4 calcium fluorescence FDSS; stronger effect = lower value; B-score at 10 µM; 100,000 tested, 4% active; AID 449739;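 active = single-dose well whose peak fluorescence ratio is a statistical outlier from its plate by either plate-standardised score or position-corrected B-score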
Target sequence (O95180 whole entry, looked up): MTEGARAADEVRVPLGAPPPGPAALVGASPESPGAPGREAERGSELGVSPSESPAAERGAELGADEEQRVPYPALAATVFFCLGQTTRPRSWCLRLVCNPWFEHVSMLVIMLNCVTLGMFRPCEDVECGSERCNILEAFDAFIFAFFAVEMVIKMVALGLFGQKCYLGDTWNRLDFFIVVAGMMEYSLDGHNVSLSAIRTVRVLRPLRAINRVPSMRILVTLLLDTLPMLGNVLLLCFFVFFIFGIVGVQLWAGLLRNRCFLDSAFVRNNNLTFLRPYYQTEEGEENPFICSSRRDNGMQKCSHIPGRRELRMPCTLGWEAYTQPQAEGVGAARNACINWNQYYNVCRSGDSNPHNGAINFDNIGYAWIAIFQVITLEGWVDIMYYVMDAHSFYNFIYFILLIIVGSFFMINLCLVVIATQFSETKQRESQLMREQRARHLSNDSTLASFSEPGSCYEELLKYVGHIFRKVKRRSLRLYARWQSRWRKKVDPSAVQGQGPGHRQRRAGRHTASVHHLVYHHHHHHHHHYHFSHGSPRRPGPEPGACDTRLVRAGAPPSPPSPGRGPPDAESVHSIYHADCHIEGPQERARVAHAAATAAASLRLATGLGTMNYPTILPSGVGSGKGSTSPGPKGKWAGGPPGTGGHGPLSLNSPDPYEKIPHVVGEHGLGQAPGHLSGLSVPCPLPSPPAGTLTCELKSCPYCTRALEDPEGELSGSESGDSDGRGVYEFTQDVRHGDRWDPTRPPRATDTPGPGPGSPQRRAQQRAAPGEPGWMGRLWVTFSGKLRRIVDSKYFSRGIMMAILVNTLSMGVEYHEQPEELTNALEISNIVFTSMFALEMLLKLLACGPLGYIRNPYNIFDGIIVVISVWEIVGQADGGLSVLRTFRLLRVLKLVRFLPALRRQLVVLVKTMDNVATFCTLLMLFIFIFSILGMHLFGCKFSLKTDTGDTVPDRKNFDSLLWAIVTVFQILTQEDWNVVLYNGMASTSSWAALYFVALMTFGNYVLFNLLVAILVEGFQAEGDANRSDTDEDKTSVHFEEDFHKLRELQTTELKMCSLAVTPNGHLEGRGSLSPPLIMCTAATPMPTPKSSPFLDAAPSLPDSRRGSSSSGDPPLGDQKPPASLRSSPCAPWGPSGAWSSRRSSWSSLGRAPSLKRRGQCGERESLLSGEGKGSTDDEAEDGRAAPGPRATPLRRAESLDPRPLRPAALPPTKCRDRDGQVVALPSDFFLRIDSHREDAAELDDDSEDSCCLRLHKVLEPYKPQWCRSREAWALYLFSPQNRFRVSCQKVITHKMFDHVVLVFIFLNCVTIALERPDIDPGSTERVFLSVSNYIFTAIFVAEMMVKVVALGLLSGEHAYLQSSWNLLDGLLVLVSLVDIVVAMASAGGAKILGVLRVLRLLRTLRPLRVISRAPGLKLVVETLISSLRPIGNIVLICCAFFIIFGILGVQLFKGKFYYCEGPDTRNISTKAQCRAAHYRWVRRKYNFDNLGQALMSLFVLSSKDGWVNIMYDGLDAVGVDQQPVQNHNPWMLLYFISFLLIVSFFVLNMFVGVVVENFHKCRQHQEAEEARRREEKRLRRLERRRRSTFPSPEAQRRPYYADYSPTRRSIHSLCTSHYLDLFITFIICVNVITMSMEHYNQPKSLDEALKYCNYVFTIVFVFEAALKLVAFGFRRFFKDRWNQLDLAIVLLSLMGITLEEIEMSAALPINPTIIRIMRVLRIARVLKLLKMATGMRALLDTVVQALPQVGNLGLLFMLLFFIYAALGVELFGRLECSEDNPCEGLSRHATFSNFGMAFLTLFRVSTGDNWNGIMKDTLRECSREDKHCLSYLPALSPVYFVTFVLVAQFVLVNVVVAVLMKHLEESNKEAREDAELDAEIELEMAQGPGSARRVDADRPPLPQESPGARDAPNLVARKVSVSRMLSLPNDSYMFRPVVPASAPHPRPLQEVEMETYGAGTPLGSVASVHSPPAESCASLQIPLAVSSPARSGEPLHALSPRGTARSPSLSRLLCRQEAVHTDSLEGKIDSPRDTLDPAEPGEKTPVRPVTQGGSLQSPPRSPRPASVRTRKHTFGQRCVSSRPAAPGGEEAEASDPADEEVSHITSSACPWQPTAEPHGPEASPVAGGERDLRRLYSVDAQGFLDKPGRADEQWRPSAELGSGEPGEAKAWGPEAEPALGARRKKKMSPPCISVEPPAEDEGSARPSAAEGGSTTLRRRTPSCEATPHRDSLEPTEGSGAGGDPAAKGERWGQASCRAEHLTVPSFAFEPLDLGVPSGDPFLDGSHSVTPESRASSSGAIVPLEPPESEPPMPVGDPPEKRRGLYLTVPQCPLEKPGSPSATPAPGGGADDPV
HCT116 bCat-KO – beta-catenin-lacking colon tumor cell growth suppression; HCT116 beta-catenin knockout viability, CellTiter-Glo, 60 h; stronger effect = lower value; viability, % at 10 µM; 140,000 tested, 1.5% active;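 active = viability at or under a set limit, the compound median less 4 SD, cut at about 6% in these data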;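 also: 0% = Hyamine 1622 control at 20 µM and 100% = untreated cell control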
Starred values were filed as active, the others as inactive; . = not tested or not shown.

SMILES	H69AR inhibit	HCT116 PTEN-null	HUVEC prolif 384	Lung fibro prol	Cav3 T inh	HCT116 bCat-KO
CC(C)(C)c1ccc(C2(C)NC(=O)N(CC(=O)Nc3ccc4c(c3)OCO4)C2=O)cc1 (centres undefined)	47	62	96	88	-5.6*	53
O=C(Cc1cccc2ccccc12)N/N=C/c1ccc(F)cc1	.	90	.	.	-4*	93
CCc1ccccc1NC(=O)CSc1nc2n[nH]c(C)c2c(=N)n1-c1cccc(OC)c1	60	65	82	87	-1.9	63
CCOC(=O)COc1ccc(S(=O)(=O)Nc2ccc3c(c2)OCCO3)cc1	95	103	41	66	-3.1	97
O=C(NCc1ccccc1)c1cccc(NS(=O)(=O)c2cccc3cccnc23)c1	.	103	.	.	.	90
Cc1ccc(C(=O)N/N=C2/NC(=O)CC(C(=O)Nc3ccccc3)S2)cc1 (centres undefined)	.	89	.	.	.	93
CC(NC(=O)C1CCCCC1)C(=O)NC1=NCCS1 (centres undefined)	91	102	81	97	0.2	93
CCn1c(Sc2ccc(N)cc2Cl)nc2ccccc21	34*	58	108	94	-2.9	69
CCn1c(C(=O)N2CCC(C(=O)NCc3ccc4c(c3)OCO4)CC2)cc2sccc21	79	79	106	87	-5.9*	83
C=CCn1c(SCC(=O)Nc2cccc3ccccc23)nnc1-c1cnccn1	81	91	94	98	0.26	85
CC(=O)N1CCN=C1SCc1ccc(Br)cc1	89	111	78	91	-4.8*	89
CCOc1ccc(N(CC(=O)NC2CCCC2)C(=O)CCC(=O)Nc2ccccn2)cc1	100	95	99	96	-1.8	89
COC(=O)c1ccc(C(=O)OC)c(NS(C)(=O)=O)c1	1.4*	92	100	97	2.1	100
CC1CCCCN1S(=O)(=O)c1ccc(C(=O)Nc2nnc(-c3ccccc3Cl)o2)cc1 (centres undefined)	52	17	3.7*	64	.	23
CCOC(=O)c1sc(NN=C(C(=O)OC)C(=O)OC)c(C(=O)OCC)c1C	.	55	.	.	.	75
Cc1cccc(-c2nsc(SCC(=O)NCc3ccco3)n2)c1	91	104	94	100	-3.9*	99
CCn1c(-c2ccccc2Cl)nn(CC(=O)Nc2cc(Cl)ccc2Cl)c1=S	.	91	.	.	-4.8*	83
COc1ccccc1C(=O)Nc1cc(Cl)ccc1O	87	75	87	96	-0.47	83
Cc1cc(C)c(S(=O)(=O)c2ccccc2)c(N(C)C)n1	.	99	.	.	-0.096	98
Cc1ccc(C=Nc2ccc(N(C)C)cc2)o1	68	38	90	106	-1.5	5.4*
COc1ccc(-c2nc(N)ncc2-c2csc(C)n2)c(O)c1	94	85	106	95	0.28	88
O=C(CCl)Nc1ccccc1Sc1ccc(Cl)cc1	.	2.5*	.	.	0.61	2.1*
Cc1ccsc1C1NC(=O)c2ccccc2N1 (centres undefined)	23*	74	63	88	0.082	72
O=C(NCc1ccc(Cl)cc1)C(=O)NCC1OCCN1S(=O)(=O)c1ccc2c(c1)OCCO2 (centres undefined)	.	76	.	.	-5.1*	77
CCOC(=O)NC(=O)C(=CNc1ccc(C)cc1)C(=O)NC(=O)OCC	.	90	.	.	.	84
SMILES	H69AR inhibit	HCT116 PTEN-null	HUVEC prolif 384	Lung fibro prol	Cav3 T inh	HCT116 bCat-KO
CCCCCCn1c(=O)c(-c2ccccc2)c(O)c2ccccc21	100	104	114	97	-7.1*	97
O=C(c1ccccc1Oc1ccccc1)N1CCN(c2ccccc2F)CC1	85	74	102	85	-5.4*	74
COC(=O)C(/C=N/OCc1ccc([N+](=O)[O-])cc1)NC(=O)c1cccc(Cl)c1 (centres undefined)	96	89	97	103	-1.7	91
COc1ccc(S(=O)(=O)Nc2ccc(S(=O)(=O)N3CCCCC3)cc2)cc1C	71	98	86	95	-0.85	102
CCC(C)c1ccc(O)c(NC(=O)c2ncn[nH]2)c1 (centres undefined)	107	92	102	98	0.52	92
COc1ccc(NC(=O)CSc2nc3sc(C)c(C)c3c(=O)n2Cc2ccco2)cc1	104	55	46	73	0.95	92
CCC(=O)N1COC[C@@H]1Cc1ccccc1	.	104	.	.	.	102
CC1(C)CC(C(CCN(Cc2ccccc2)C(=O)c2ccco2)c2ccc(F)cc2)CCO1 (centres undefined)	.	38	.	.	.	41
COc1cc2c(cc1NC(=O)CSc1ccc(C)cc1)oc1ccccc12	.	79	.	.	-0.66	99
Cc1cccc(C)c1OC1(c2ccccc2)OC(=O)c2ccccc21 (centres undefined)	.	57	.	.	-6.6*	58
CCOCC(=O)Nc1cccc(OC)c1	28*	95	91	96	0.025	93
CCCn1c(CN2CCN(c3cccc(Cl)c3)CC2)nc2c1c(=O)n(C)c(=O)n2C	68	38	76	92	-4.8*	23
Cc1c(C(=O)O)c(-c2ccccc2)nn1-c1ccccc1	.	95	.	.	-4.3*	95
COc1cc(NC(=O)c2cc(-c3cccc(O)c3)on2)cc(OC)c1OC	28*	88	66	92	-0.68	93
CN(C)CCOc1ncnc2c1oc1ccccc12	87	105	94	101	0.066	106
Oc1ccc(-c2[nH]ncc2-c2ccc(Cl)cc2)c(O)c1	99	67	56	88	-1.5	76
CC(C)(C)c1cc(=O)n(-c2ccccc2)[nH]1	.	92	.	.	.	103
Cc1ccccc1N(CC(=O)N/N=C/c1ccc(F)cc1)C(=O)c1ccccc1	.	87	.	.	-5.6*	85
Cc1ccccc1C(C(=O)NCc1ccco1)N(CC1CCCO1)C(=O)Cn1nnc2ccccc21 (centres undefined)	101	85	100	104	-3.8*	86
CCn1c(/C=C/N(C)c2ccccc2)[n+](CC)c2ccc(Cl)cc21	.	5	.	.	-1.3	3.8*
CCOc1cc(CNCCO)cc(Br)c1OCc1ccc(Cl)cc1Cl	.	1.5*	.	.	-0.071	1.4*
C=CCNC(=O)C1CC(=O)N(c2ccc(OCC(=O)Nc3ccc(Cl)c(C(F)(F)F)c3)cc2)C1 (centres undefined)	14*	1.9*	80	98	1.4	1.9*
CC(C)Cc1cc(C(=O)Nc2sc3c(c2C#N)CCCC3)no1	91	90	97	91	-0.7	96
Cc1ccc(SC(c2ccccc2)C(Cn2cncn2)C(=O)c2ccccc2)cc1 (centres undefined)	.	77	.	.	0.34	68
COC(=O)c1ccc(COc2ccccc2/C=N/NS(=O)(=O)c2ccccc2)cc1	.	14	.	.	-0.4	12

Screens as filed in PubChem.
